From PubChem
bCat nuc transl: alters nuclear translocation of beta-catenin in HeLa cells. immunofluorescence imaging. nuclear translocation activity, % at 5 µM. 190,000 compounds, 0.3% hits. AID 1665;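 active = nuclear translocation activity above 50% at 5 µM, with a well cell count of 50 or more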;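 note: per-cell ratio of nuclear to cytoplasmic median beta-catenin stain intensity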
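Assay system: human HeLa cells, native beta-catenin; doses: 5 µM primary, 0.02–20 µM confirmation; incubation: compound treatment 24 h, 37°C, 5% CO2; technique: fluorescence imaging of beta-catenin antibody stain plus DAPI; measure: % activation, nuclear-to-cytoplasmic median beta-catenin signal ratio per cell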
Dynein cargo inh: blocks dynein driven cargo transport along microtubules; 3617.4 mouse cells, GR-EGFP nuclear translocation imaging; test concentration mostly 20 µM; stimulated with dexamethasone, 1 µM; stronger effect = lower value; z-score, hits read low; 220,000 compounds, 0.47% hits; AID 1381;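 active = plate z-score of nuclear minus cytoplasmic receptor signal below a set negative limit, without overly bright fluorescence or cell loss, cut at about -3.5 in these data, passing the limit was not always enough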;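 note: z-score of nuclear minus cytoplasmic ring GR-EGFP intensity difference per well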
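medium = tetracycline-free induction medium containing charcoal-stripped FBS | probe or stimulus = dexamethasone, 1.0 µM final | timing = 48 h induction, then 1 h compound, then 30 min agonist, 37 °C | detection = automated 10x imaging of fixed Hoechst-stained cells | read-out basis = nuclear versus cytoplasmic GR-EGFP signal, averaged per well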
Lmaj promast: inhibitors of Leishmania major promastigote growth | inhibition, % at 10 µM | 200,000 compounds, 9% hits | Leishmania major promastigotes, resazurin fluorescence viability; in the data active = inhibition above about 50%;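 note: promastigotes grown with compound for 44 hours at 28 °C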
CHOP inh: CHOP inhibition in unfolded protein response; inhibition, % at 10 µM; 220,000 compounds, 3.8% hits; CHO-K1 CHOP-promoter luciferase, tunicamycin-induced, 15-18 h; AID 2732;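 active = compounds that reduced the stress-induced luciferase reporter signal by more than about 70% of percent inhibition, limit read from the data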
Autophagy HCS: alters autophagy in cells. MEF GFP-LC3 puncta imaging; test concentration mostly 10 µM. calls only at 10 µM (by protocol). 190,000 compounds, 0.98% hits. AID 463193;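 active = percentage of spot-positive cells more than 3 SD above its plate mean, without a fluorescence outlier flag or 80% toxicity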
MT stabilizer: stabilizes microtubules in HeLa cells. HeLa tubulin immunostaining HCS, 24 h; share of cells brighter than vehicle mean+2SD. % tubulin-high responders, % at 10 µM. 200,000 compounds, 0.83% hits. AID 2205;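 active = plate Z-score above 3 for both tubulin-high and condensed-nucleus cell shares, with cell loss under 80%, at 10 µM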;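 note: anti alpha tubulin signal scored within the nucleus-defined area of each cell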
A number is an active result; n = inactive; x = not tested or not shown; + = active, no number. An excerpt weighted towards active compounds, which were near 12% of everything screened.

SMILES | bCat nuc transl | Dynein cargo inh | Lmaj promast | CHOP inh | Autophagy HCS | MT stabilizer
CCOC(=O)C1=C(C)NC(=S)NC1c1ccc(-c2ccc(Cl)cc2)o1 (centres undefined) | n | n | 63 | 72 | n | n
Cc1cccc(NCCC(=O)c2ccc([N+](=O)[O-])cc2)c1C | n | n | 93.1 | n | n | n
COc1ccccc1C(C[N+](=O)[O-])c1c[nH]c2ccccc12 (centres undefined) | n | n | x | n | x | x
CC(C)Cc1ccc(/C=C/C(=O)NC2CC2)cc1 | n | n | n | n | n | n
Cn1c(SCc2cccc(F)c2)nnc1-c1cnccn1 | n | n | x | n | x | x
COc1ccc(Cl)cc1NC(=O)CNc1ccccc1CN(C)C1CCCCC1 | n | n | 95.7 | n | n | n
COc1ccc(C(CC(=O)NCc2ccccc2)Sc2n[nH]c(-c3ccc(Cl)cc3)n2)cc1 (centres undefined) | n | n | 52 | n | n | n
Cc1cccc(C(=O)NCCc2ccc(S(N)(=O)=O)cc2)c1[N+](=O)[O-] | n | n | 87.4 | n | n | n
COC(=O)c1ccc(NC(=S)NCCCn2ccnc2)cc1 | n | n | n | n | n | n
CC(C)CCNC(=O)c1ccc(-c2ccccc2)cc1 | n | n | n | n | n | n
COc1ccccc1N1CCN(C(CNS(=O)(=O)c2cccs2)c2cccnc2)CC1 (centres undefined) | n | n | 83.2 | n | n | n
COc1cc(CNC(C)c2ccccc2)cc(Cl)c1OCC(=O)Nc1ccccc1 (centres undefined) | n | n | n | n | n | n
COc1ccc(C2CC(c3ccccc3)=NN2c2ccc(N)cc2)cc1 (centres undefined) | x | n | n | 91 | n | n
CCc1ccc(C(=O)N2CCC(c3nc4ccccc4s3)CC2)cc1 | n | n | 87 | n | n | n
CCn1c(Cc2ccc(OC)cc2)nnc1SCC(=O)Nc1nc2ccccc2s1 | x | n | n | 83 | n | n
Cc1ccc(OCC(=O)Nc2ccc3c(c2)OCO3)c([N+](=O)[O-])n1 | x | n | 54.7 | n | n | n
COC(=O)c1c(-c2cccc3ccccc23)csc1NC(=O)Cc1ccc(OC)c(OC)c1 | x | n | n | 73.4 | n | 52.1
N#C/C(=C(/O)COC(=O)COc1cccc(Br)c1)c1nc2ccccc2[nH]1 | n | n | x | 75 | x | x
COc1cccc(OCCNC(=O)Nc2cc(F)c(F)cc2Cl)c1 | n | n | n | n | n | n
CCOC(=O)C(CC)(CC)C(=O)/C=C/c1ccc(Br)cc1 | n | n | 83 | n | n | n
COc1ccc(N2C(=O)CC(Sc3n[nH]c(-c4cccc(C)c4)n3)C2=O)cc1 (centres undefined) | n | n | x | n | x | x
O=c1[nH]c2ccc(NS(=O)(=O)c3ccc([N+](=O)[O-])cc3)cc2[nH]1 | n | n | n | n | n | n
Cc1ccccc1NS(=O)(=O)c1ccc(OCC(=O)NCc2ccccn2)cc1 | n | n | n | n | n | n
CCCCC(=O)Nc1nc(C)c(-c2csc(Nc3ccccc3OC)n2)s1 | n | n | 95 | n | n | n
Cc1ccccc1NC(=S)N(CCCN1CCOCC1)Cc1cccnc1 | n | n | n | n | n | n
SMILES | bCat nuc transl | Dynein cargo inh | Lmaj promast | CHOP inh | Autophagy HCS | MT stabilizer
N#C/C(=C\c1ccc(N2CCOCC2)o1)C(=O)Nc1ccc(O)cc1 | n | n | n | n | n | n
Cc1cc(O)c(-c2cc(O)c(C)cc2O)cc1O | n | -6 | x | n | x | x
CCCCCCCCCC(=O)NNC(=O)c1c(O)c2ccccc2n(CCC)c1=O | n | n | n | n | n | n
COc1ccccc1/C=C/C(=C1/C(=O)N(c2ccccc2)N=C1C)c1ccc(C)cc1 | n | n | n | n | n | n
Cc1cc([N+](=O)[O-])ccc1NCc1cccc2ccccc12 | x | n | n | x | n | n
COc1cc(/C=C2\N=C(c3ccccc3)OC2=O)ccc1OCc1c(C)no[n+]1[O-] | n | n | n | n | n | n
C=CCN=c1scc(-c2ccco2)n1/N=C/c1ccc(O)c(O)c1O | n | n | x | n | x | x
O=C(Cc1cccs1)N1CCN=C1SCc1ccccc1F | n | n | n | n | + | n
CC(C)(C)C(=O)NC1(C(F)(F)F)NC(=O)N(Cc2ccccc2)C1=O (centres undefined) | n | n | x | n | x | x
Nc1nn2cc(-c3ccccc3)nc2c2ccccc12 | n | n | 87.0 | n | n | n
CN(C)CCCN=Cc1c(O)n(Cc2ccccc2)c(=O)c2ccccc12 | n | n | 92 | n | n | n
CCN(CC)CCSc1nnc2c3ccccc3n(Cc3ccccc3)c2n1 | n | n | x | n | x | x
COC(=O)c1ccc(Cl)c(NS(=O)(=O)c2ccc3c(c2)OCCO3)c1 | x | n | 79.6 | x | n | 39.3
